Measured values taken from ChEMBL document CHEMBL4765234 (J Med Chem, 2016).
Activity calls are given as the source filed them. The rule behind the calls is not given here.

Experiments:
[1] = target: T1, Free fatty acid receptor 1 (Homo sapiens, UniProt O14842); experiment: Displacement of [3H]-TAK-875 from human recombinant full-length GPR40 expressed in human HEK293 cell membrane incubated for 2 hrs by solid scintillation counting method; assay type: cell membranes; conditions: for Activity: filed as agonist
[2] = target: T1, Free fatty acid receptor 1; experiment: Agonist activity at human recombinant full length GPR40 overexpressed in human HEK293 cells assessed as increase in intracellular calcium level measured over 3 mins by calcium 4 dye based FLIPR assay; assay type: functional, cell-based
How it was run: (§1)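 HEK293 cells overexpressing hGPR40 (25K/well) were cultured overnight in DMEM/F12 with 0.2% FBS and geneticin. Compound was tested at 40 μM–0.1 nM final (20-point, 1% DMSO), and FLIPR fluorescence was read over 3 min.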

[3] = target: T1, Free fatty acid receptor 1; experiment: Agonist activity at human recombinant full length GPR40 overexpressed in human HEK293 cells assessed as increase in intracellular calcium level measured over 3 mins by calcium 4 dye based FLIPR assay relative to 100 uM linoleic acid; assay type: functional, cell-based; conditions: filed as agonist; how it was run: as §1
[4] = target: T1, Free fatty acid receptor 1; experiment: Agonist activity at human recombinant full-length Prolink-tagged GPR40 fused with EA-tagged beta-arrestin expressed in human HEK293 cells assessed as induction of beta-arrestin recruitment measured after 90 mins by beta-galactosidase based PathHunter assay; assay type: cell-based
How it was run: (§2)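 PathHunter β-gal complementation. Cells were incubated overnight at 5000/well in medium with 1% heat-inactivated FBS. Compound was added as a 20-point 2-fold series from a top final of 100 μM (1% DMSO) for 90 min at 37 °C, followed by detection reagents and chemiluminescence read after 1 h at rt.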

[5] = target: Free fatty acid receptor 1 (Mus musculus, UniProt Q76JU9); experiment: Agonist activity at Prolink-tagged mouse GPR40 fused with EA-tagged beta-arrestin expressed in human U2OS cells assessed as induction of beta-arrestin recruitment measured after 90 mins by beta-galactosidase based PathHunter assay; assay type: cell-based; how it was run: as §2
[6] = target: Free fatty acid receptor 1 (Mus musculus) (UniProt Q76JU9); experiment: Agonist activity at Prolink-tagged mouse GPR40 fused with EA-tagged beta-arrestin expressed in human U2OS cells assessed as induction of beta-arrestin recruitment measured after 90 mins by beta-galactosidase based PathHunter assay relative to control; assay type: cell-based; conditions: filed as agonist; how it was run: as §2
[7] = target: Free fatty acid receptor 1 (Rattus norvegicus) (UniProt Q8K3T4); experiment: Agonist activity at Prolink-tagged rat GPR40 fused with EA-tagged beta-arrestin expressed in human U2OS cells assessed as induction of beta-arrestin recruitment measured after 90 mins by beta-galactosidase based PathHunter assay relative to control; assay type: cell-based; conditions: filed as agonist; how it was run: as §2
[8] = target: T1, Free fatty acid receptor 1; experiment: Agonist activity at human recombinant full length GPR40 overexpressed in human HEK293 cells assessed as increase in inositol phosphate accumulation in presence of terbium cryptate-labeled anti IP1/d2-labelled IP1 measured after 120 mins by HTRF assay; assay type: functional, cell-based
How it was run: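 HEK293 hGPR40 cells (20K/well) were cultured overnight, washed, and held in IP1 stimulation buffer. IP-1 was measured by competitive HTRF immunoassay with terbium cryptate anti-IP1 mAb and d2-labelled IP1.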

[9] = target: T1, Free fatty acid receptor 1; experiment: Displacement of [3H]-(S)-2-(6-((2',6'-dimethyl-4'-(3-(methylsulfonyl)propoxy)biphenyl-3-yl)methoxy)-2,3-dihydrobenzofuran-3-yl)acetic acid from human recombinant full-length GPR40 expressed in human HEK293 cell membrane assessed as dissociation constant measured after 2 hrs by radioligand competitive assay; assay type: cell membranes
[10] = target: T1, Free fatty acid receptor 1; experiment: Displacement of [3H]-(S)-2-(6-((2',6'-dimethyl-4'-(3-(methylsulfonyl)propoxy)biphenyl-3-yl)methoxy)-2,3-dihydrobenzofuran-3-yl)acetic acid from human recombinant full-length GPR40 expressed in human HEK293 cell membrane assessed as residence time by radioligand competitive assay; assay type: cell membranes; conditions: filed as agonist
How it was run: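 Residence time came from competitive association kinetics. [3H]-radioligand binding to human GPR40 HEK293 membranes (5 μg, rt, Tris/Ca/Mg/0.1% BSA buffer) was measured at time points over 0–3 h, with and without several concentrations of unlabeled test compound. Fits used association and dissociation rates of the radioligand from independent kinetic experiments.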

[11] = target: Free fatty acid receptor 1 (Mus musculus) (UniProt Q76JU9); experiment: Agonist activity at GPR40 in mouse MIN6 cells assessed as induction of glucose-mediated insulin secretion incubated for 2 hrs by ELISA; assay type: cell-based
How it was run: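 Glucose-dependent insulin secretion in mouse MIN6 cells or rat islet cells, scored as secretion above the glucose-alone level.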

[12] = test system: Mus musculus; experiment: Hypoglycemic activity in Balb/c mouse assessed as effective dose causing reduction in blood glucose level administered orally 60 mins prior to glucose challenge measured for 60 mins by IPGTT; assay type: functional; conditions: po, 1 h
[13] = Protein binding in plasma (unknown origin) by equilibrium dialysis method; assay type: ADME, cell-free; conditions: human, read-out: PPB
How it was run: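 Plasma protein binding measured by equilibrium dialysis.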

[14] = target: T2, Peroxisome proliferator-activated receptor delta (Homo sapiens) (UniProt Q03181); experiment: Displacement of [3H]-[…] from PPARdelta (unknown origin) expressed in baculovirus infected Sf9 insect cells upto 30 uM measured after 10 hrs by microbeta scintillation counting analysis; conditions: dose microM <=30, time 10.0 hrs
T2 sequence (whole entry): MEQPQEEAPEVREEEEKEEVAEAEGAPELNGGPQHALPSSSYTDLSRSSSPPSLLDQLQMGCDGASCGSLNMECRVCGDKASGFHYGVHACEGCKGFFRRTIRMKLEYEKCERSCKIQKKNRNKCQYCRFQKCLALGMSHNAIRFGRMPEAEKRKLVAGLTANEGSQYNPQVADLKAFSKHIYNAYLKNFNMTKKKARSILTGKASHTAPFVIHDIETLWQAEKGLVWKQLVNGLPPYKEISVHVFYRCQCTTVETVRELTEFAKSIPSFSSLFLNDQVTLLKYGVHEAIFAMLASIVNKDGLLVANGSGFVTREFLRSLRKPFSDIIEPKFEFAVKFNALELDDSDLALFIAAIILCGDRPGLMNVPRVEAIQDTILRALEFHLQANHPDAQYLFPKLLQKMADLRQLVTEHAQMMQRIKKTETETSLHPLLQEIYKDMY
How it was run: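 Scintillation proximity assay. Sf9 lysates with baculovirus-expressed PPARα (0.3 μg), PPARδ (0.5 μg) or PPARγ (1.25 μg), each with RXRα, were bound via biotinylated DR2 oligo (0.126 nM) to streptavidin yttrium silicate beads. Buffer was HEPES pH 7.8 with KCl, MgCl2, DTT, CHAPS, 14% glycerol and salmon sperm DNA. A 3H reference agonist ligand was used, with 11 compound concentrations, for 10 h. Nonspecific binding was defined with 10000 nM unlabeled reference. Ki was derived from IC50.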

[15] = Dissociation constant, pKa1 of compound by potentiometric method; assay type: physicochemical
How it was run: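 pKa values measured potentiometrically.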

T1 sequence (O14842 whole entry): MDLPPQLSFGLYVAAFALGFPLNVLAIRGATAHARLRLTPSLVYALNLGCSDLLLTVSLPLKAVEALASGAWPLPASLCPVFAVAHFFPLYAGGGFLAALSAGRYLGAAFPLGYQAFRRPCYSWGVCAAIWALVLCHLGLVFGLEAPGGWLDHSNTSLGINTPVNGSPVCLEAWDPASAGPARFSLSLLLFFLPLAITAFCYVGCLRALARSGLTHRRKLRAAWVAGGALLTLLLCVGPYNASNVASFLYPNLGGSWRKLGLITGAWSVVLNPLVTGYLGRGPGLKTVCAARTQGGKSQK
Free fatty acid receptor 1 (Mus musculus, UniProt Q76JU9), sequence (Q76JU9 whole entry, the tested form may be a part): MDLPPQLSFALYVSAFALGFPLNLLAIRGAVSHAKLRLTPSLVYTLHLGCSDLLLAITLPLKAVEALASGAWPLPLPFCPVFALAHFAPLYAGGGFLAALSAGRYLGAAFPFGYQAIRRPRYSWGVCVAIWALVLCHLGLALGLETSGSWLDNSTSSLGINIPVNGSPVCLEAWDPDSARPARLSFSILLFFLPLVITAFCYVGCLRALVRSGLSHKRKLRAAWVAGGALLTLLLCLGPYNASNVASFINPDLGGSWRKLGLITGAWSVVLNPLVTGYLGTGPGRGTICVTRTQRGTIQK
Free fatty acid receptor 1 (Mus musculus), sequence (Q76JU9 whole entry, the tested form may be a part): as above
Free fatty acid receptor 1 (Rattus norvegicus), sequence (Q8K3T4 whole entry, the tested form may be a part): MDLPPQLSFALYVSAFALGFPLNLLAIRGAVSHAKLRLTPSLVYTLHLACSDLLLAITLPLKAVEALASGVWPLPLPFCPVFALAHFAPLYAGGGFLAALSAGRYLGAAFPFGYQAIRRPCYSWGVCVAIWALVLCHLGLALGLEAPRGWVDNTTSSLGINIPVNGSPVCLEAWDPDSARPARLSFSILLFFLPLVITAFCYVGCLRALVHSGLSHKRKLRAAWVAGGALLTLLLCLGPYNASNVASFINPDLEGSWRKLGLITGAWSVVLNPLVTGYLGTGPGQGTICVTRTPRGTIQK

| SMILES | Ki [1] [nM] | EC50 [2] [nM] | Emax [3] [%] | EC50 [4] [nM] | EC50 [5] [nM] | Emax [6] [%] | Emax [7] [%] | EC50 [8] [nM] | Kd [9] [nM] | TIME [10] [h] | Activity ([11]; filed as agonist) | ED90 [12] [mg/kg] | fraction unbound [13] | Activity [14] | pKa [15] | Activity [1] | EC50 ([5]; u2os) [nM] | Activity [11] |
| --- | --- | --- | --- | --- | --- | --- | --- | --- | --- | --- | --- | --- | --- | --- | --- | --- | --- | --- |
| CC#C[C@@H](CC(=O)O)c1ccc(OCc2ccc(CN3CCC4(CCc5ccccc54)CC3)cc2)cc1 | 4.6 | 19 | 46 | 11 | 0.88 | 135 | 135 | 6.2 | 2.2 | 1.1 | Active | 22 | < 0.01 | inactive | 4.6 | – | – | – |
| CC#C[C@@H](CC(=O)O)c1ccc(OCc2ccc(CN3CCC4(CC3)CN(C)c3ccccc34)cc2)cc1 | 11 | 55 | 47 | 56 | 3.3 | 131 | 126 | 12 | 9.5 | 0.783 | Active | 11.7 | < 0.01 | inactive | 4.3 | – | – | – |
| CC#C[C@@H](CC(=O)O)c1ccc(OCc2ccc(CN3CCC4(C=Cc5ccccc54)CC3)s2)cc1 | 4.8 | 12 | 50 | 5.3 | 0.46 | 119 | 113 | 0.6 | 2 | 0.667 | Active | 3.67 | < 0.01 | inactive | 4.2 | – | – | – |
| CC#C[C@@H](CC(=O)O)c1ccc(OCc2ccc(CN3CCC4(C=Cc5ccccc54)CC3)cc2)cc1 [LY2881835] | – | – | 62 | – | – | 133 | 124 | 1.2 | 2.5 | 2 | Active | 0.58 | < 0.01 | inactive | 4.1 | Dose-dependent effect | 0.85 | – |
| O=C(O)C[C@@H](c1ccc(OCc2ccc3nc(-c4ccccc4)nn3c2)cc1)c1ccon1 | 79 | 14 | 54 | 600 | 3800 | 98 | 61 | 68 | 37 | 0.367 | – | > 100 | < 0.01 | inactive | 1.9 | – | – | inactive |
| CC#C[C@@H](CC(=O)O)c1ccc(OCc2ccc(CN3CCCc4cccc(OC)c43)s2)cc1 | – | – | – | 7 | 1 | 137 | 121 | – | – | – | – | 5 | < 0.01 | – | 3.4 | Dose-dependent effect | – | – |
| O=C(O)CCc1ccc(OCc2ccc(CN3CCC4(C=Cc5ccccc54)CC3)cc2)cc1F | 68 | 180 | 80 | 340 | 32 | 127 | 114 | 39 | 58 | 0.2 | – | > 100 | < 0.01 | inactive | 3.9 | – | – | inactive |
| CC#C[C@@H](CC(=O)O)c1ccc(OCc2ccc(CN3CCC4(CCc5ccccc54)CC3)s2)cc1 | 8.2 | 8 | 50 | 7.9 | 1.2 | 126 | 108 | 6.1 | 3.5 | 1.03 | Active | 5.6 | < 0.01 | inactive | 3.4 | Dose-dependent effect | – | – |
